Results from ChEMBL document CHEMBL2203171, “The use of small molecule probes to study spatially separated stimulus-induced signaling pathways” (Bioorg Med Chem Lett, 2012).
The source made the active and inactive calls. The calls are words filed in the database; no cut-off is given here.

Key:
[1] = target: T1, Inhibitor of nuclear factor kappa-B kinase subunit beta (Mus musculus) (UniProt O88351); assay: Inhibition of IKKbeta in C57BL/6 mouse BMDM cells assessed as inhibition of TNFalpha-induced IkappaBalpha degradation at 50 uM up to 90 mins by Western blot analysis; type: cell-based
T1 sequence (whole entry): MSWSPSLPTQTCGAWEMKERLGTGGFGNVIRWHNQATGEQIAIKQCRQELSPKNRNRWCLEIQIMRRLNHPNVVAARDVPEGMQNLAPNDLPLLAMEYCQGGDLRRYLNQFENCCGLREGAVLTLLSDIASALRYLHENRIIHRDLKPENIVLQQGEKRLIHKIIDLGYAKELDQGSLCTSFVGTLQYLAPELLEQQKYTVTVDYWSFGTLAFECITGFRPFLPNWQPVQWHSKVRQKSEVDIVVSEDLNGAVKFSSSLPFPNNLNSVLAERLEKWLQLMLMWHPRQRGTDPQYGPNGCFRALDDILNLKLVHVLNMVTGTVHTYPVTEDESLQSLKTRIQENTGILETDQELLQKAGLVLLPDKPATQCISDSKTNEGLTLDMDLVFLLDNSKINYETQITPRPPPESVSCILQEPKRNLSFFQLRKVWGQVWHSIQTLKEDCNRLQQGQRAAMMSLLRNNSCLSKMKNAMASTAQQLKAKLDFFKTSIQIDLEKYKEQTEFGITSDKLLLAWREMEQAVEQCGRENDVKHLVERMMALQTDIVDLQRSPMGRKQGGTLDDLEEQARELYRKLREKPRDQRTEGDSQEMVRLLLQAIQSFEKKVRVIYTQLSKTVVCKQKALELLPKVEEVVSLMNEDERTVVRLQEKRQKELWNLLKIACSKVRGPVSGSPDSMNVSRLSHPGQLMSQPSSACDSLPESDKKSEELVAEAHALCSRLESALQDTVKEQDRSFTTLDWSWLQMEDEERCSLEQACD

[2] = target: T2, Interleukin-1 receptor type 1 (Mus musculus) (UniProt P13504); assay: Inhibition of MyD88 recruitment to IL-1R in C57BL/6 mouse BMDM cells assessed as inhibition of IL1-induced p38 MAPK activity up to 90 mins; type: cell-based
T2 sequence (whole entry): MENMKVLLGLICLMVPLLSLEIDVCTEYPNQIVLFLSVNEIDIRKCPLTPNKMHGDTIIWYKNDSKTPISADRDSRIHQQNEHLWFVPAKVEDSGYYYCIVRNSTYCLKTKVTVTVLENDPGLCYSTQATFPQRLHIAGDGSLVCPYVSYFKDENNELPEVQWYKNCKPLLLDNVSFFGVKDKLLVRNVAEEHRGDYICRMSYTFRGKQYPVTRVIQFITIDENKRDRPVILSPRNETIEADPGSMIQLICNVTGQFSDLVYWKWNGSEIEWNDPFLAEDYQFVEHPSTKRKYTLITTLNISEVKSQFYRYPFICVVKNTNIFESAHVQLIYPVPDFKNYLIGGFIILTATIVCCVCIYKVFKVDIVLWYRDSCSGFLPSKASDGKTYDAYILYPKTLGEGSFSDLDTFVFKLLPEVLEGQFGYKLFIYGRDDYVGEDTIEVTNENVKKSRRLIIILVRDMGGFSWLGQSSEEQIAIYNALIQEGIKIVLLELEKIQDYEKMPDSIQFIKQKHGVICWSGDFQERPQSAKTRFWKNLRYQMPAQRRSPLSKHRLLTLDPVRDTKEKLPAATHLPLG
Summary of the method: (§1)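 Bone marrow macrophages from C57BL/6 mice, grown in 70% growth medium (DMEM, 10% FBS) plus 30% L929-conditioned medium and given fresh medium 12-14 h before stimulation. Stimuli: IL-1 40 ng/ml, HKSA ~10^8 cfu/ml, pI:pC 50 μg/ml or CpG 10 μg/ml, ± compound at 10 μM (final) added from a 200x DMSO stock. IκBα and p38 profiled by immunoblot. Three independent experiments, quantitated and normalized.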

[3] = target: T1, Inhibitor of nuclear factor kappa-B kinase subunit beta (Mus musculus); assay: Inhibition of IKKbeta in C57BL/6 mouse BMDM cells assessed as inhibition of LPS-induced IkappaBalpha phosphorylation at 25 uM after 5 mins by Western blot analysis; type: cell-based
Summary of the method: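 C57BL/6 marrow-derived macrophages were cultured in 70% growth medium/30% L929-conditioned medium and refreshed 12-14 h before stimulation. Stimuli were TNF 40 ng/ml or LPS 100 ng/ml, ± compound at 25 μM from a 200x DMSO stock. Western blots tracked IKK, p38, IκBα and phospho-RelA. Results from three independent experiments were quantitated and normalized.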

[4] = target: T1, Inhibitor of nuclear factor kappa-B kinase subunit beta (Mus musculus); assay: Inhibition of IKKebta in C57BL/6 mouse BMDM cells assessed as inhibition of LPS-induced IkappaBalpha phosphorylation at 25 uM by Western blot analysis
[5] = target: T3, Toll-like receptor 3 (Mus musculus) (UniProt Q99MB1); assay: Inhibition of TRIF recruitment to TLR3 in C57BL/6 mouse BMDM cells assessed as inhibition of pI:pC-induced p38 MAPK activity up to 90 mins; type: cell-based; summary of the method: as §1
T3 sequence (whole entry): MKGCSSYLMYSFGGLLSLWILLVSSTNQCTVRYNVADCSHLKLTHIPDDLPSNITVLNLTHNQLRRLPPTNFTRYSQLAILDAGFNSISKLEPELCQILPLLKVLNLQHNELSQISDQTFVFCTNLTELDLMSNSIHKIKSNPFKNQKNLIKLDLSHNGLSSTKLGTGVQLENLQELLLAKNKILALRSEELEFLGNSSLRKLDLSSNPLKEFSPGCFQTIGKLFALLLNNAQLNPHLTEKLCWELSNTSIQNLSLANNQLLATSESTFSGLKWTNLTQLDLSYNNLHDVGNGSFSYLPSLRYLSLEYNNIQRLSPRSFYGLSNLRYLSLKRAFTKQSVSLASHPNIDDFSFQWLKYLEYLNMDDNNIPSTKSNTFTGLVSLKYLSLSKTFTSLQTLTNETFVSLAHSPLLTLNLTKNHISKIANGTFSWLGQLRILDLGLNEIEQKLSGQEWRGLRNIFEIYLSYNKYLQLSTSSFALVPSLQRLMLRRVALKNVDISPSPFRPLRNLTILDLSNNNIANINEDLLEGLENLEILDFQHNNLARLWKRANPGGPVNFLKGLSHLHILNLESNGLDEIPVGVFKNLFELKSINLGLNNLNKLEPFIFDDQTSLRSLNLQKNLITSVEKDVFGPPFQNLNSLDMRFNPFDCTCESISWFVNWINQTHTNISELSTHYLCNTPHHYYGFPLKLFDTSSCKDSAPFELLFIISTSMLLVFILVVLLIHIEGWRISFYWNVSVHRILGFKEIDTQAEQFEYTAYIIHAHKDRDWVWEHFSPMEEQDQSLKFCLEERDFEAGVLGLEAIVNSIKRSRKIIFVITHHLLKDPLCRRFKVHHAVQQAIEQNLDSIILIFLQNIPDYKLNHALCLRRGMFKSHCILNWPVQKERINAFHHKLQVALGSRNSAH

SMILES: O=C(CCCCCN1C(=O)C=CC1=O)Oc1ccc2cc(C(C(=O)NCc3ccccc3)N(C(=O)Cc3ccc4c(c3)OCO4)C3CC3)ccc2c1 (stereo not given)
- inhibition [1]: inactive
- inhibition [2]: inactive
- inhibition [3]: Active
- inhibition [4]: Active
- inhibition [5]: inactive
